Mdm2 MdmX PPI: human Mdm2/MdmX binding inhibition; SaOS-2 split-luciferase Mdm2/MdmX complementation, luminescence; inhibition, % at 8 µM; 3% of 330,000 active; AID 485346;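 active = inhibition of at least 50% at 8 µM in the primary screen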
Target sequence (O15151 whole entry, looked up): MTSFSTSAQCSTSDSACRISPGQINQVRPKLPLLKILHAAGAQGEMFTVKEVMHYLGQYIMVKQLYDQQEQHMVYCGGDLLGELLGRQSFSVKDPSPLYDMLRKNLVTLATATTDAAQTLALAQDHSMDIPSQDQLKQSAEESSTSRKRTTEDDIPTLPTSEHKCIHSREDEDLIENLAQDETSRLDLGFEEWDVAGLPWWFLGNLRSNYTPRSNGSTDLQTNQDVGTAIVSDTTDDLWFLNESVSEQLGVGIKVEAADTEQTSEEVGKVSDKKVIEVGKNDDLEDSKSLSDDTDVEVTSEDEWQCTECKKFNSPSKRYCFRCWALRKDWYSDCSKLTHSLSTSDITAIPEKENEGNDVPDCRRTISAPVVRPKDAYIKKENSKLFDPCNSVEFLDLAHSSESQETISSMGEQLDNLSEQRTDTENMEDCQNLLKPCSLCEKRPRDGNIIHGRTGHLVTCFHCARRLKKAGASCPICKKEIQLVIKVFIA
Target sequence (Q00987 whole entry, looked up): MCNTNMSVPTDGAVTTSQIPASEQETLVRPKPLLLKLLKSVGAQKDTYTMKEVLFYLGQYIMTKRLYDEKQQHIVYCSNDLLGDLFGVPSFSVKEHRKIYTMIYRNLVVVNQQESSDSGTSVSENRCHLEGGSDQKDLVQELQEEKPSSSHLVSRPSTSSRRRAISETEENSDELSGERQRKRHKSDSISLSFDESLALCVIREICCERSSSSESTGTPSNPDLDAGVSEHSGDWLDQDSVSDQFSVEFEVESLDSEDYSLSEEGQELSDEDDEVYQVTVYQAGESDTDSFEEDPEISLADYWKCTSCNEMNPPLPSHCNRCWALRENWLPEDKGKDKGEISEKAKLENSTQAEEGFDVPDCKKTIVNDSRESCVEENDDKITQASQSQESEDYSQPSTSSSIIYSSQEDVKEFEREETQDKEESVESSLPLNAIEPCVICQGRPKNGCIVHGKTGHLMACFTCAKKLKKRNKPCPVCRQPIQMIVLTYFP
Calb FLC: affects C. albicans growth with fluconazole; C. albicans CaCi-2 (fluconazole-resistant clinical isolate) + fluconazole, Alamar Blue growth, 48 h; growth inhibition, % (concentration not given with the values); 0.57% of 300,000 active;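 active = growth inhibition above about 58% in most replicates, limit read from the data, passing the limit was not always enough; inconclusive = exactly half the replicates above a set limit; inactive = most replicates below a set limit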;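 also: all wells also contain fluconazole at 8 µg/ml as a sub-toxic cotreatment; 0% = median of DMSO wells and 100% = median of geldanamycin control wells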
Beta apoptosis: blocks beta cell apoptosis | protection from apoptosis, % (test concentration not listed) | INS-1E cytokine-induced death, ATP luminescence, 48 h; percent of positive-control rescue, neutral wells zero | 0.8% of 300,000 active;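 active = Every replicate reaches about 75%, or at least half do and their mean reaches it too, limit read from the data; inconclusive = At least half of replicates reach the limit but their mean does not; inactive = Under half of replicates reach the limit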;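 also: 0% = cytokine-treated negative control wells and 100% = positive control rescue; higher means more ATP so stronger rescue from cytokine killing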
SKKanGAS inh: inhibitors of SKKanGAS S. pyogenes growth in kanamycin (SK-promoter or general growth effect) | BacTiter-Glo, 6 h | inhibition, % at 7.5 µM | 1.3% of 300,000 active;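 active = mean replicate score, as percent of positive control median, at least 50; inconclusive = mean below 50 but one replicate at or above 50; inactive = mean and every replicate below 50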;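 also: strain carries kanamycin resistance gene driven by streptokinase promoter and grows in 40 µg/ml kanamycin; loss of luminescence reflects streptokinase promoter inhibition or plain growth inhibition; 0% = median of DMSO wells and 100% = positive control at its reference dose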
T cruzi repl: T. cruzi replication inhibition | T. cruzi beta-gal in NIH3T3, luminescence, 90 h | AID 1885 | inhibition, % (no concentration beside the values) | 1.4% of 300,000 active;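 active = mean inhibition across valid replicates above about 55%, limit read from the data; inconclusive = mean below that limit but half or more replicates reach it; inactive = mean below it, under half of replicates reach it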;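 also: signal also drops with host cell toxicity which is not excluded here; 0% = plate median of DMSO wells and 100% = zero luminescence signal; higher percent means less beta-gal luminescence so fewer parasites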
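System: mouse NIH/3T3 fibroblasts infected with β-gal-expressing T. cruzi Tulahuen C4 / Input: NIH/3T3 cells, 5,000 per well / Buffer or medium: Low-serum DMEM with 2% FBS / Probe or stimulus: 5000 reporter trypomastigotes per well / Schedule: ≥90 h infection period, 3 h prior cell attachment / Measured by: GalScreen luminescence, 60 min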
CSC inhib: cancer stem cell inhibition; cancer stem cell-like cells viability, luminescence; inhibition, % at 7.5 µM; 1.1% of 300,000 active; AID 2717; in the data active = inhibition above about 75%; inconclusive = no clear call, values can overlap the other calls; tested in HMLE shEcad cells
* marks the source's active call; other numbers are inactive results; u = inconclusive; x = not tested or not shown. Shown are actives, neighbours in structure and some others; about 5.7% of the full set was active somewhere.

SMILES	Mdm2 MdmX PPI	Calb FLC	Beta apoptosis	SKKanGAS inh	T cruzi repl	CSC inhib
COc1cccc(/C=N/N2CCN(c3ccncc3S(=O)(=O)N3CCCCC3)CC2)c1	25	1	1	4	66*	-7
Cc1ccc(/C=N/NC(=O)c2cc3c(s2)CCCC3)o1	-28	x	2	x	x	-3
COc1ccc(OC)c(CN2CCN(c3ccc(S(=O)(=O)N4CCCC4)cn3)CC2)c1	3	x	1	x	x	29
CCOc1ccccc1N(C)S(=O)(=O)c1ccc2c(c1)CCN2C(=O)CCC(=O)O	16	-6	-2	4	-6	-18
OCCCNc1cc(-c2ccccc2)nc2cc(-c3ccc(F)cc3)nn12	12	8	18	30	19	83*
CC1(C)CCCN(C(=O)N2c3ccccc3Sc3ccccc32)C1	-5	-5	x	80*	13	24
CCOc1cc(CNCCSc2nnnn2C)cc(Br)c1OCc1ccccc1F	38	u	2	-4	68*	21
CC(=O)c1ccc(-n2cc(-c3ccc(C(C)(C)C)cc3)[n+]3c2SCCC3)cc1	21	101*	50	6	68*	x
O=C(Nc1nc2c(s1)CN(Cc1ccccc1)CC2)c1c(F)cccc1F	-29	54	-6	7	0	-10
O=C(Nc1ncc(Cc2cccc(Cl)c2)s1)c1cccs1	-42	-2	-1	95*	23	x
CCOC(=O)Nc1ccc2nc(Sc3ccc(Cl)cc3)sc2c1	47	2	20	24	33	85*
CC(C)/C=C1\CC/C(=C\c2cccnc2)C1=O	-20	2	9	-8	56*	18
Cc1cc(C(=O)NCc2cc(F)cc3c2OCOC3)nn1C	-9	-16	x	1	-7	-10
COc1ccc2[nH]c3c(=O)n(CCCCCC(=O)NCCC(C)C)c(=S)[nH]c3c2c1	21	8	-5	-1	-7	-7
COc1cc(/C=N/NS(=O)(=O)c2ccc3ccccc3c2)ccc1OCc1ccc(C(=O)O)cc1	50	-4	2	55*	-14	12
CCOCCCNCc1ccc(OC)c(OC)c1	28	-7	4	-3	15	-5
Oc1c(Br)cc(Br)cc1CNc1cccc2cccnc12	25	81*	-15	89*	10	14
CC(=O)Nc1cccc(NC(=O)Cc2cccs2)c1	17	-7	-3	2	-10	-18
O=C(CN1c2ccccc2Sc2ccccc21)NNC(=S)Nc1ccc(Cl)cc1	19	-4	9	89*	2	31
CC(C)CC(OC(=O)c1nsc(Cl)c1Cl)C(=O)NCC1CCCO1 (configuration not stated)	-13	-1	6	1	-5	-3
Cc1ccc(O)c(-c2cc(-c3cccc(Br)c3)n[nH]2)c1	41	99*	14	100*	6	12
CCN(CC)CCNc1cc(C)c(C#N)c2nc3ccccc3n12	18	7	5	-11	57*	-9
CC1CCCN(C(=O)c2cccc(S(=O)(=O)Nc3cc(C(F)(F)F)ccc3Cl)c2)C1 (configuration not stated)	x	94*	-1	7	6	15
Cc1cc(C)nc(N/N=C2/CCCC/C2=C\c2ccccc2)n1	9	-2	78*	34	70*	4
O=[N+]([O-])c1ccc(N2CCN(S(=O)(=O)c3ccc(Cl)cc3)CC2)cc1NCc1cccnc1	17	8	-7	10	60*	3
SMILES	Mdm2 MdmX PPI	Calb FLC	Beta apoptosis	SKKanGAS inh	T cruzi repl	CSC inhib
Cc1ccc(-c2c[n+](Cc3ccc(Cl)cc3)c3n2CCC3)cc1	35	20	109*	8	61*	20
CC(=O)N1c2ccc(S(=O)(=O)N3CCC(C(=O)N4CCN(c5cccc(C(F)(F)F)c5)CC4)CC3)cc2CC1C (configuration not stated)	26	-12	92*	14	31	8
COc1ccccc1NNC(=O)c1cc(C(C)(C)C)nn1Cc1ccccc1	-11	17	-1	-5	29	30
N#CCCN(C(=O)COC(=O)c1cc2ccccc2oc1=O)c1ccccc1	-4	x	x	x	x	x
Oc1ccc(Cl)cc1C1=NNC(c2ccc(Cl)cc2)C1 (configuration not stated)	21	0	3	96*	-4	52
Cc1ccc(Sc2ncccc2C(N)=O)cc1	14	-9	x	-3	-3	-9
Fc1ccccc1COc1ccc(-c2nnn(Cc3ccccc3F)n2)cc1	-13	7	12	14	5	81*
